What all share (type): functional
Assay [1] deals with P19. Briefly: Cytotoxicity against differentiated mouse P19 cells assessed as cell mass at 1 to 100 uM after 24 hrs by SRB assay relative to control. The method in brief:
(§1)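 Cell mass by SRB assay in P19 cells (CRL-1825), either undifferentiated (P19SCs) or differentiated (P19dCs). Cells exposed to 1, 10 or 100 µM for 24, 48 or 72 h. Values expressed relative to untreated control. Means ± SD from at least 4 independent measurements, 6 repeats each. Significance vs control at p<0.05.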

The subject of assay [2] is P19. The assay can be described thus: Cytotoxicity against differentiated mouse P19 cells assessed as cell mass at 1 to 100 uM after 72 hrs by SRB assay relative to control. The method, boiled down: as §1
(In general: Sulforhodamine B stains cellular protein and so reports cell mass.)

Assay [3] deals with P19. The assay can be described thus: Cytotoxicity against undifferentiated mouse P19 cells assessed as cell mass at 1 to 100 uM after 24 hrs by SRB assay relative to control. The method, boiled down:
as §1

In assay [4] the test system is P19. Briefly: Cytotoxicity against differentiated mouse P19 cells assessed as metabolic activity at 1 to 100 uM after 48 hrs by resazurin assay relative to control. The method, boiled down:
(§2)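 Metabolic activity by resazurin reduction in undifferentiated (P19SCs) or differentiated (P19dCs) P19 cells. Exposure to 1, 10 or 100 µM for 24, 48 or 72 h. Read-out relative to untreated control. Significance vs control at p<0.05.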
Background: The colour change of resazurin is a common sign of viable cells or microbes.

Assay [5] deals with P19. Briefly: Cytotoxicity against differentiated mouse P19 cells assessed as cell mass at 1 to 100 uM after 48 hrs by SRB assay relative to control. The method in brief: as §1
Assay [6] has as its system P19. The assay can be described thus: Cytotoxicity against differentiated mouse P19 cells assessed as metabolic activity at 1 to 100 uM after 24 hrs by resazurin assay relative to control. The method, boiled down: as §2
The subject of assay [7] is P19. Briefly: Cytotoxicity against undifferentiated mouse P19 cells assessed as metabolic activity at 1 to 100 uM after 24 hrs by resazurin assay relative to control. The method, boiled down:
as §2

The test system of assay [8] is P19. The assay can be described thus: Cytotoxicity against undifferentiated mouse P19 cells assessed as cell mass at 1 to 100 uM after 72 hrs by SRB assay relative to control. The method, boiled down: as §1
The test system of assay [9] is P19. The assay can be described thus: Cytotoxicity against differentiated mouse P19 cells assessed as metabolic activity at 1 to 100 uM after 72 hrs by resazurin assay relative to control. The method, boiled down: as §2
For assay [10], the system named is P19. Briefly: Cytotoxicity against undifferentiated mouse P19 cells assessed as cell mass at 1 to 100 uM after 48 hrs by SRB assay relative to control. The method, boiled down: as §1
Assay [11] deals with P19. Briefly: Cytotoxicity against undifferentiated mouse P19 cells assessed as metabolic activity at 1 to 100 uM after 72 hrs by resazurin assay relative to control. The method in brief:
as §2

Assay [12] concerns P19. Briefly: Cytotoxicity against undifferentiated mouse P19 cells assessed as metabolic activity at 1 to 100 uM after 48 hrs by resazurin assay relative to control. The method in brief: as §2
In assay [13] the test system is P19. The assay can be described thus: Cytotoxicity against differentiated mouse P19 cells assessed as mitochondrial superoxide anion level at 100 uM after 72 hrs by MitoSox dye based fluorescence assay relative to control. The method, boiled down: (§3)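 Undifferentiated (P19SCs) or differentiated (P19dCs) P19 cells incubated 24 or 72 h with 1 or 100 µM. Mitochondrial membrane potential and mitochondrial superoxide levels measured and expressed relative to untreated control. Means ± SD from 4 independent measurements, at least 4 repeats each. Significance at p<0.05.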

Assay [14] has as its system P19. The assay can be described thus: Cytotoxicity against differentiated mouse P19 cells assessed as mitochondrial superoxide anion level at 1 uM after 24 hrs by MitoSox dye based fluorescence assay relative to control. The method, boiled down: as §3
Assay [15] has as its system P19. Briefly: Cytotoxicity against undifferentiated mouse P19 cells assessed as mitochondrial membrane potential at 1 uM after 72 hrs by TMRF dye based fluorescence assay relative to control. The method in brief: as §3
In assay [16] the test system is P19. The assay can be described thus: Cytotoxicity against undifferentiated mouse P19 cells assessed as mitochondrial membrane potential at 1 uM after 24 hrs by TMRF dye based fluorescence assay relative to control. The method, boiled down: as §3
Assay [17] concerns P19. The assay can be described thus: Cytotoxicity against differentiated mouse P19 cells assessed as mitochondrial superoxide anion level at 100 uM after 24 hrs by MitoSox dye based fluorescence assay relative to control. The method in brief:
as §3

Assay [18] relates to P19. Briefly: Cytotoxicity against undifferentiated mouse P19 cells assessed as mitochondrial superoxide anion level at 1 uM after 72 hrs by MitoSox dye based fluorescence assay relative to control. The method in brief:
as §3

Assay [19] has as its system P19. Briefly: Cytotoxicity against differentiated mouse P19 cells assessed as mitochondrial membrane potential at 1 uM after 24 hrs by TMRF dye based fluorescence assay relative to control. The method, boiled down: as §3
Assay [20] has as its system P19. The assay can be described thus: Cytotoxicity against differentiated mouse P19 cells assessed as mitochondrial membrane potential at 1 uM after 72 hrs by TMRF dye based fluorescence assay relative to control. The method in brief: as §3
Assay [21] deals with P19. Briefly: Cytotoxicity against undifferentiated mouse P19 cells assessed as mitochondrial membrane potential at 100 uM after 72 hrs by TMRF dye based fluorescence assay relative to control. The method, boiled down:
as §3

The subject of assay [22] is P19. The assay can be described thus: Cytotoxicity against undifferentiated mouse P19 cells assessed as mitochondrial superoxide anion level at 100 uM after 72 hrs by MitoSox dye based fluorescence assay relative to control. The method, boiled down:
as §3

Assay [23] concerns P19. Briefly: Cytotoxicity against undifferentiated mouse P19 cells assessed as mitochondrial superoxide anion level at 1 uM after 24 hrs by MitoSox dye based fluorescence assay relative to control. The method, boiled down: as §3
Assay [24] relates to P19. Briefly: Cytotoxicity against differentiated mouse P19 cells assessed as mitochondrial superoxide anion level at 1 uM after 72 hrs by MitoSox dye based fluorescence assay relative to control. The method in brief:
as §3

Assay [25] has as its system P19. The assay can be described thus: Cytotoxicity against differentiated mouse P19 cells assessed as mitochondrial membrane potential at 100 uM after 24 hrs by TMRF dye based fluorescence assay relative to control. The method in brief: as §3
The subject of assay [26] is P19. Briefly: Cytotoxicity against undifferentiated mouse P19 cells assessed as mitochondrial membrane potential at 100 uM after 24 hrs by TMRF dye based fluorescence assay relative to control. The method in brief:
as §3

The subject of assay [27] is P19. Briefly: Cytotoxicity against differentiated mouse P19 cells assessed as mitochondrial membrane potential at 100 uM after 72 hrs by TMRF dye based fluorescence assay relative to control. The method in brief: as §3
Assay [28] concerns P19. The assay can be described thus: Cytotoxicity against undifferentiated mouse P19 cells assessed as mitochondrial superoxide anion level at 100 uM after 24 hrs by MitoSox dye based fluorescence assay relative to control. The method, boiled down: as §3

Regarding `O=C(c1ccc2c(c1)C(=O)N(CCCO)C2=O)c1ccc2c(c1)C(=O)N(CCCO)C2=O`, the Activity was determined as 110.6% with P19 [1]; 94.7% with P19 [2]; 106% in the assay on P19 [3]; 101.1% in the assay with P19 [4]; 97.9% with P19 [5]; 100.1% in the assay with P19 [6]. Further, the Activity was 105% in the assay with P19 [7]; 100% in the assay with P19 [8]; 98.1% in the assay on P19 [9]; 101.5% in the assay on P19 [10]; 100% in the assay with P19 [11]; 98.1% in the assay on P19 [12].

Take `O=C(c1ccc2c(c1)C(=O)N(c1ccc(O)cc1)C2=O)c1ccc2c(c1)C(=O)N(c1ccc(O)cc1)C2=O`: the Activity with P19 [13] is given as 118.8%; in the assay on P19 [14], 75.8%; with P19 [1], 86.7%; in the assay with P19 [2], 30.9%; in the assay with P19 [15] it was 93%; in the assay with P19 [3] it was 90.2%. Besides, the Activity is 176.1% in the assay with P19 [16]; 113.2% with P19 [17]; 78.4% in the assay with P19 [18]; 87.4% in the assay with P19 [4]; 110.6% in the assay with P19 [19]; 144.7% in the assay on P19 [20]. The Activity is listed as 48.5% in the assay on P19 [5]; 116.7% in the assay with P19 [21]; 96.2% with P19 [6]; 88.5% in the assay on P19 [7]; 86.8% with P19 [8]; 72.5% in the assay on P19 [22]. Besides, the Activity was 93.8% in the assay on P19 [9]; 72.1% in the assay with P19 [23]; 138% in the assay on P19 [24]; 65.8% in the assay on P19 [25]; 81.8% in the assay on P19 [10]; 206.6% in the assay on P19 [26]. For the same compound, the Activity in the assay on P19 [11] was determined as 79.9%; in the assay with P19 [12], 74.4%; in the assay with P19 [27], 136.6%; with P19 [28], 106.6%.

As for `O=C(c1ccc2c(c1)C(=O)N(CCO)C2=O)c1ccc2c(c1)C(=O)N(CCO)C2=O`, the Activity with P19 [1] is given as 96.2%; with P19 [2] it was 80.5%; in the assay on P19 [3] it was 83.9%; with P19 [4] it was 103.7%; in the assay with P19 [5] it was 108.4%; in the assay with P19 [6] it was 113.3%. Moreover, the Activity in the assay with P19 [7] was 101.5%; in the assay on P19 [8], 106.7%; in the assay with P19 [9], 99.4%; in the assay with P19 [10], 92.4%; with P19 [11] it was 113.8%; in the assay with P19 [12] it was 107.8%.

As to `O=C(c1ccc2c(c1)C(=O)N(c1c[nH]c(=O)[nH]c1=O)C2=O)c1ccc2c(c1)C(=O)N(c1c[nH]c(=O)[nH]c1=O)C2=O`, the Activity is 95.8% with P19 [1]; 90.8% with P19 [2]; 115.2% with P19 [3]; 105.3% with P19 [4]; 88.2% with P19 [5]; 116.3% in the assay on P19 [6]. For the same compound, the Activity with P19 [7] came out at 113.8%; in the assay with P19 [8], 97.4%; in the assay on P19 [9], 105%; in the assay on P19 [10] it was 99.4%; with P19 [11], 109.6%; with P19 [12], 103.2%.

Take `O=C(c1ccc2c(c1)C(=O)N(c1nc[nH]n1)C2=O)c1ccc2c(c1)C(=O)N(c1nc[nH]n1)C2=O`: the Activity is on record as 93.3% with P19 [1]; 82% with P19 [2]; 81.2% in the assay with P19 [3]; 96.1% in the assay with P19 [4]; 96% with P19 [5]; 114% in the assay on P19 [6]. Moreover, the Activity with P19 [7] was determined as 92.7%; in the assay on P19 [8] it was 45.5%; with P19 [9], 86.5%; in the assay with P19 [10], 77.6%; with P19 [11], 53.2%; in the assay with P19 [12] it was 94%.

As to `O=C(c1ccc2c(c1)C(=O)N(c1ccccc1O)C2=O)c1ccc2c(c1)C(=O)N(c1ccccc1O)C2=O`, the Activity is on record as 86% with P19 [13]; 111.1% in the assay with P19 [14]; 95.6% in the assay on P19 [1]; 79.8% with P19 [2]; 81.9% with P19 [15]; 103.6% in the assay on P19 [3]. For the same compound, the Activity in the assay on P19 [16] was 82.2%; in the assay on P19 [17], 168%; in the assay on P19 [18], 115.4%; with P19 [4] it was 105.3%; with P19 [19], 117.8%; with P19 [20], 89.4%. In addition, the Activity with P19 [5] came to 93%; in the assay on P19 [21] it was 81.6%; in the assay with P19 [6] it was 105%; with P19 [7], 103.5%; in the assay on P19 [8], 106.5%; with P19 [22], 129.9%. In addition, the Activity in the assay on P19 [9] turned out to be 99.4%; in the assay on P19 [23] it was 108.7%; in the assay with P19 [24] it was 97.8%; in the assay with P19 [25] it was 112%; in the assay on P19 [10], 102%; in the assay on P19 [26], 89.6%. Also, the Activity in the assay with P19 [11] worked out at 101.2%; in the assay with P19 [12] it was 99.7%; in the assay with P19 [27], 93.3%; in the assay on P19 [28], 108.3%.

For the origin of these results see ChEMBL document CHEMBL4002604, “Evaluation of biological properties of 3,3',4,4'-benzophenonetetracarboxylic dianhydride derivatives and their ability to inhibit hexokinase activity” (2017).
